Calls of active or inactive are those of the source. No cut-off for these calls is given here.
Tests used:
[1] = system: Mus musculus; assay: Anticonvulsant activity in CF1 albino mouse assessed as inhibition of maximal electroshock-induced seizures at 30 mg/kg, ip after 4 hrs; assay type: functional, organism-based; set-up: dose 30 mg/kg
Summary of the method: (§1)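 Test compounds suspended in 0.5% methylcellulose and given ip to adult male CF no. 1 albino mice (18-25 g) at 0.01 mL/g body weight before maximal electroshock challenge.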

[2] = system: Mus musculus; assay: Anticonvulsant activity in CF1 albino mouse assessed as inhibition of subcutaneous pentylenetetrazole-induced seizures at 100 mg/kg, ip after 4 hrs; assay type: functional, organism-based; set-up: dose 100 mg/kg
Summary of the method: (§2)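 Adult male CF no. 1 albino mice (18-25 g) dosed ip with compound suspended in 0.5% methylcellulose (0.01 mL/g). Convulsant: pentylenetetrazol dissolved in 0.9% saline as a 0.85% solution for mice, given subcutaneously.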

[3] = system: Mus musculus; assay: Neurotoxicity in CF1 albino mouse assessed as motor impairment at 30 mg/kg, ip after 0.5 hrs; assay type: toxicity, organism-based; set-up: dose 30 mg/kg, route intraperitoneal; conditions: in vivo
[4] = system: Mus musculus; assay: Anticonvulsant activity in CF1 albino mouse assessed as inhibition of subcutaneous pentylenetetrazole-induced seizures at 30 mg/kg, ip after 0.5 hrs; assay type: functional, organism-based; set-up: dose 30 mg/kg; summary of the method: as §2
[5] = system: Mus musculus; assay: Neurotoxicity in CF1 albino mouse assessed as motor impairment at 30 mg/kg, ip after 4 hrs; assay type: toxicity, organism-based; set-up: dose 30 mg/kg, route intraperitoneal; conditions: in vivo
[6] = system: Mus musculus; assay: Anticonvulsant activity in CF1 albino mouse assessed as inhibition of subcutaneous pentylenetetrazole-induced seizures at 100 mg/kg, ip after 0.5 hrs; assay type: functional, organism-based; set-up: dose 100 mg/kg; summary of the method: as §2
[7] = system: Mus musculus; assay: Anticonvulsant activity in CF1 albino mouse assessed as inhibition of subcutaneous pentylenetetrazole-induced seizures at 300 mg/kg, ip after 0.5 hrs; assay type: functional, organism-based; set-up: dose 300 mg/kg; summary of the method: as §2
[8] = system: Mus musculus; assay: Neurotoxicity in CF1 albino mouse assessed as motor impairment at 300 mg/kg, ip after 0.5 hrs; assay type: toxicity, organism-based; set-up: dose 300 mg/kg, route intraperitoneal; conditions: in vivo
[9] = system: Mus musculus; assay: Anticonvulsant activity in CF1 albino mouse assessed as inhibition of maximal electroshock-induced seizures at 300 mg/kg, ip after 4 hrs; assay type: functional, organism-based; set-up: dose 300 mg/kg; summary of the method: as §1
[10] = system: Mus musculus; assay: Anticonvulsant activity in CF1 albino mouse assessed as inhibition of maximal electroshock-induced seizures at 300 mg/kg, ip after 0.5 hrs; assay type: functional, organism-based; set-up: dose 300 mg/kg; summary of the method: as §1
[11] = system: Mus musculus; assay: Anticonvulsant activity in CF1 albino mouse assessed as inhibition of maximal electroshock-induced seizures at 100 mg/kg, ip after 4 hrs; assay type: functional, organism-based; set-up: dose 100 mg/kg; summary of the method: as §1
[12] = system: Mus musculus; assay: Anticonvulsant activity in CF1 albino mouse assessed as inhibition of maximal electroshock-induced seizures at 100 mg/kg, ip after 0.5 hrs; assay type: functional, organism-based; set-up: dose 100 mg/kg; summary of the method: as §1
[13] = system: Mus musculus; assay: Neurotoxicity in CF1 albino mouse assessed as motor impairment at 100 mg/kg, ip after 0.5 hrs; assay type: toxicity, organism-based; set-up: dose 100 mg/kg, route intraperitoneal; conditions: in vivo
[14] = system: Mus musculus; assay: Anticonvulsant activity in CF1 albino mouse assessed as inhibition of subcutaneous pentylenetetrazole-induced seizures at 30 mg/kg, ip after 4 hrs; assay type: functional, organism-based; set-up: dose 30 mg/kg; summary of the method: as §2
[15] = system: Mus musculus; assay: Neurotoxicity in CF1 albino mouse assessed as motor impairment at 300 mg/kg, ip after 4 hrs; assay type: toxicity, organism-based; set-up: dose 300 mg/kg, route intraperitoneal; conditions: in vivo
[16] = system: Mus musculus; assay: Neurotoxicity in CF1 albino mouse assessed as motor impairment at 100 mg/kg, ip after 4 hrs; assay type: toxicity, organism-based; set-up: dose 100 mg/kg, route intraperitoneal; conditions: in vivo
[17] = system: Mus musculus; assay: Anticonvulsant activity in CF1 albino mouse assessed as inhibition of subcutaneous pentylenetetrazole-induced seizures at 300 mg/kg, ip after 4 hrs; assay type: functional, organism-based; set-up: dose 300 mg/kg; summary of the method: as §2
[18] = system: Mus musculus; assay: Anticonvulsant activity in CF1 albino mouse assessed as inhibition of maximal electroshock-induced seizures at 30 mg/kg, ip after 0.5 hrs; assay type: functional, organism-based; set-up: dose 30 mg/kg; summary of the method: as §1
[19] = system: Rattus norvegicus; assay: Neurotoxicity in Sprague-Dawley rat assessed as motor impairment at 30 mg/kg, po after 0.25 to 4 hrs; conditions: in vivo
[20] = system: Rattus norvegicus; assay: Anticonvulsant activity in Sprague-Dawley rat assessed as inhibition of maximal electroshock-induced seizures at 30 mg/kg, po after 15 mins
[21] = system: Rattus norvegicus; assay: Anticonvulsant activity in Sprague-Dawley rat assessed as inhibition of maximal electroshock-induced seizures at 30 mg/kg, po after 2 hrs
[22] = system: Rattus norvegicus; assay: Anticonvulsant activity in Sprague-Dawley rat assessed as inhibition of maximal electroshock-induced seizures at 30 mg/kg, po after 30 mins
[23] = system: Rattus norvegicus; assay: Anticonvulsant activity in po dosed rat assessed as inhibition of maximal electroshock-induced seizures
[24] = system: Rattus norvegicus; assay: Anticonvulsant activity in Sprague-Dawley rat assessed as inhibition of maximal electroshock-induced seizures at 30 mg/kg, po after 1 hr
[25] = organism: Rattus norvegicus; assay: Protective index, ratio of TD50 for rat to ED50 for maximal electroshock-induced rat seizure model

SMILES | Activity [1] | Activity [2] | Activity [3] | Activity [4] | Activity [5] | Activity [6] | Activity [7] | Activity [8] | Activity [9] | Activity [10] | Activity [11] | Activity [12] | Activity [13] | Activity [14] | Activity [15] | Activity [16] | Activity [17] | Activity [18] | Activity [19] | also measured
CC(C)(C)C(=O)NCc1ccc(S(N)(=O)=O)cc1 | inactive | inactive | Non-toxic | inactive | Non-toxic | inactive | inactive | Non-toxic | inactive | inactive | inactive | inactive | Non-toxic | inactive | Non-toxic | Non-toxic | inactive | inactive |  | 
CCC(C)C(CC)C(=O)Nc1ccc(S(N)(=O)=O)cc1 (configuration not stated) | inactive | inactive | Non-toxic | inactive | Non-toxic | inactive | inactive | Non-toxic | Active |  | Active |  | Non-toxic | inactive | Non-toxic | Non-toxic | inactive | inactive | Non-toxic | Activity [20]: inactive; Activity [21]: Active; Activity [22]: inactive
CC1(C)C(C(=O)Nc2ccc(S(N)(=O)=O)cc2)C1(C)C |  |  |  |  |  |  |  |  |  |  |  |  |  |  |  |  |  |  |  | ED50 [23]: 26 mg/kg
CC(C)C(C(=O)Nc1ccc(S(N)(=O)=O)cc1)C(C)C | inactive | inactive | Non-toxic | inactive | Non-toxic | inactive | inactive | Non-toxic | inactive | inactive | inactive | inactive | Non-toxic | inactive | Non-toxic | Non-toxic | inactive | inactive | Non-toxic | Activity [20]: inactive; Activity [21]: inactive; Activity [24]: inactive; Activity [22]: inactive
CC1(C)C(C(=O)Nc2nnc(S(N)(=O)=O)s2)C1(C)C |  |  |  |  |  |  |  |  |  |  |  |  |  |  |  |  |  |  |  | Ratio TD50/ED50 [25]: >50
CCC(CC)C(=O)NCCc1ccc(S(N)(=O)=O)cc1 | Active | inactive | Non-toxic | inactive | Non-toxic | inactive | inactive | Non-toxic | Active | inactive |  | inactive | Non-toxic | inactive | Non-toxic | Non-toxic | inactive | inactive | Non-toxic | 
CCCC(CCC)C(=O)Nc1ccc(S(N)(=O)=O)cc1 |  |  |  |  |  |  |  |  |  |  |  |  |  |  |  |  |  |  |  | ED50 [23]: 21 mg/kg
